B1: Osa-1-4 twister ribozyme (parent)
chain: CCGCCUAACACUGCCAAUGCCGGUCCCAAGCCCGGAUAAAAGUGGAGGGGGCGG

Variants of B1 are the subject of the data set. Put plainly: self-cleavage, relative activity (ratio to wild type); higher = more cleavage; co-transcriptional. Summed up: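 Values are relative activity: the fraction cleaved, normalised to wild type. A doped DNA template for a 54-nucleotide twister ribozyme from Oryza sativa had 97 % wild-type base and 1 % of each other base at the 48 positions downstream of the cleavage site. The RNA was transcribed in vitro for 2 h at 37 °C so that it could cleave itself co-transcriptionally, then sequenced deeply, with cleavage status scored from the presence or absence of upstream sequence in reads.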
For the variant A16G A41U, the self-cleavage was found to be 1.05.
For A16G A41C, the self-cleavage was determined as 0.99.
Take A16G A41G: the self-cleavage was found to be 0.74.
To A16G C14A belongs 0.15; to A16G C14G, 0.53.
To A16G C14U belongs 0.64; to C15U G42A, 0.12.
To C15U G42C belongs 0.06.
With C15U G42U, the self-cleavage is 0.06.
To C15G U12A belongs 0.13; to C15G U12G, 0.15.
To C15G U12C belongs 0.1; to A16C C26U, 0.76.
To A16C C26A belongs 0.03; to A16C C26G, 0.1; to C15G G45A, 0.07.
As to C15G G45U, the self-cleavage came out at 0.04.
On to C15G G45C, for which the self-cleavage was found to be 0.04.
To C15G G30C belongs 0.03; to C15G G30U, 0.06.
The value for A16C C27G was 0.06; that for A16C C27A was 0.13.
The value for A16C C27U was 0.1; that for C15U C52U was 0.48.
With C15U C52A, the self-cleavage was 0.26.
To C15U C52G belongs 0.41.
To A16C U24A belongs 0.11.
Consider A16C U24G, for which the self-cleavage came to 0.04.
To A16C U24C belongs 0.17.
The value for C15G G35C was 0.14.
The value for C15G G35A was 0.38; that for C15G G35U was 0.3.
Regarding C15U G48C, the self-cleavage turned out to be 0.05.
The value for C15U G48A was 0.05; that for C15U G48U was 0.03; that for C15G G51A was 0.13.
To C15G G51C belongs 0.07.
To C15G G51U belongs 0.08; to C15U U43G, 0.12.
For C15U U43C, the self-cleavage amounted to 0.09.
The value for C15U U43A was 0.16; that for C15G G53U was 0.13.
To C15G G53C belongs 0.05.
To C15G G53A belongs 0.13; to C15U U18G, 0.39.
In the case of C15U U18A, the self-cleavage amounted to 0.51.
Consider C15U U18C, for which the self-cleavage worked out at 0.52.
With C15U C21G, the self-cleavage came to 0.04.
The value for C15U C21A was 0.09; that for C15U C21U was 0.46.
To C15U C9U belongs 0.07.
The value for C15U C9A was 0.05; that for C15U C9G was 0.14; that for A16C U37A was 0.84.
Turning to A16C U37C, the self-cleavage is 1.02.
To A16C U37G belongs 0.96; to A16C C15G, 0.54; to A16C C15A, 0.39.
The value for A16C C15U was 0.62; that for A16C G44U was 0.94; that for A16C G44A was 0.95.
To A16C G44C belongs 0.97; to C15G G48C, 0.05; to C15G G48U, 0.04.
Turning to C15G G48A, the self-cleavage was determined as 0.05.
The value for C15U G22U was 0.11; that for C15U G22C was 0.03; that for C15U G22A was 0.17.
The value for A16C C33U was 0.55; that for A16C C33G was 0.06; that for A16C C33A was 0.08.
To C15G G54U belongs 0.35; to C15G G54C, 0.16; to C15G G54A, 0.19.
As for A16C C21G, the self-cleavage came out at 0.08.
Take A16C C21U: the self-cleavage amounted to 0.93.
To A16C C21A belongs 0.45; to C15U C26U, 0.08; to C15U C26G, 0.06.
To C15U C26A belongs 0.01; to A16C C9U, 0.77; to A16C C9A, 0.5.
To A16C C9G belongs 0.51.
As for C15G G50A, the self-cleavage was 0.3.
To C15G G50U belongs 0.26; to C15G G50C, 0.14; to C15U G34U, 0.15.
The value for C15U G34A was 0.21; that for C15U G34C was 0.09.
Turning to A16C G51U, the self-cleavage is 0.35.
The value for A16C G51A was 0.53.
Regarding A16C G51C, the self-cleavage is 0.12.
Take A16C G42C: the self-cleavage was determined as 0.11.
The value for A16C G42A was 0.6.
Take A16C G42U: the self-cleavage turned out to be 0.52.
To C15U G45C belongs 0.04; to C15U G45U, 0.03.
To C15U G45A belongs 0.04.
The value for C15G U18G was 0.37.
For the variant C15G U18C, the self-cleavage was determined as 0.54.
The value for C15G U18A was 0.48; that for C15U C32U was 0.06.
To C15U C32A belongs 0.03; to C15U C32G, 0.08.
The value for C15U U24A was 0.04; that for C15U U24C was 0.04.
C15U U24G: the self-cleavage came out at 0.03.
Turning to A16C G49C, the self-cleavage came out at 0.05.
Consider A16C G49U, for which the self-cleavage was found to be 0.08.
To A16C G49A belongs 0.09; to A16C U18C, 0.91; to A16C U18A, 0.92.
To A16C U18G belongs 0.85; to A16C C32U, 0.09.
Turning to A16C C32G, the self-cleavage was 0.12.
To A16C C32A belongs 0.07; to C15U U37C, 0.36; to C15U U37G, 0.76.
The value for C15U U37A was 0.62; that for A16G C11U was 0.95; that for A16G C11G was 0.65.
The value for A16G C11A was 0.85.
As for C15G U37A, the self-cleavage is 0.45.
The value for C15G U37G was 0.72; that for C15G U37C was 0.47.
The value for A16C C11G was 0.17; that for A16C C11U was 0.86.
To A16C C11A belongs 0.58.
Regarding A16C C20U, the self-cleavage turned out to be 0.93.
Take A16C C20A: the self-cleavage came to 0.83.
Regarding A16C C20G, the self-cleavage was 0.12.
For A16C G23C, the self-cleavage was 0.04.
To A16C G23U belongs 0.06; to A16C G23A, 0.14.
The value for C15U C25U was 0.08; that for C15U C25A was 0.03.
The value for C15U C25G was 0.04; that for C15U G23C was 0.03; that for C15U G23U was 0.03.
Consider C15U G23A, for which the self-cleavage is 0.06.
The value for A16C G45C was 0.05; that for A16C G45A was 0.17; that for A16C G45U was 0.09.
In the case of A16G A8U, the self-cleavage came to 0.5.
The value for A16G A8C was 0.09; that for A16G A8G was 0.76; that for C15U G54C was 0.14.
On to C15U G54U, for which the self-cleavage worked out at 0.43.
To C15U G54A belongs 0.16; to C15U G30C, 0.02; to C15U G30U, 0.03.
Take C15U G30A: the self-cleavage was found to be 0.02.
The value for A16G A36G was 1.01; that for A16G A36U was 1.06.
As for A16G A36C, the self-cleavage was 0.86.
To A16C A29G belongs 0.11; to A16C A29C, 0.05.
The value for A16C A29U was 0.07; that for A16G A28C was 1.
As for A16G A28U, the self-cleavage was determined as 0.92.
To A16G A28G belongs 0.6.
To C15G U43G belongs 0.1; to C15G U43A, 0.17.
As for C15G U43C, the self-cleavage was determined as 0.11.
The value for C15G G44A was 0.12.
C15G G44U: the self-cleavage came to 0.17.
For C15G G44C, the self-cleavage was 0.19.

Values taken from the RNAGym collection of RNA variant scans (doi:10.1002/anie.201605470).
